Data reported in ChEMBL document CHEMBL2029236, “Tubulin binding, protein-bound conformation in solution, and antimitotic cellular profiling of noscapine and its derivatives” (J Med Chem, 2012).
Activity calls are given as the source filed them. No cut-off for these calls is given here.

Columns and labels:
[1] = system: SNU-398; assay: Antiproliferative activity against human SNU398 cells; format: functional, cell-based
Method in brief: (§1)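 Cell viability assay in hepatocellular carcinoma cell lines; IC50 values derived from concentration–response data and reported in nM.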

[2] = Antiproliferative activity against human PLC/PRF/5 cells; format: functional, cell-based; method in brief: as §1
[3] = system: SMMC-7721; assay: Antiproliferative activity against human SMMC7721 after 72 hrs by CellTiter Glo assay; format: functional, cell-based; conditions: SMMC-7721, 72 h; method in brief: as §1
[4] = Antiproliferative activity against human MHCC97H after 72 hrs by CellTiter Glo assay; format: functional; method in brief: as §1
[5] = system: Bel-7402; assay: Antiproliferative activity against human Bel7402 after 72 hrs by CellTiter Glo assay; format: functional, cell-based; conditions: Bel-7402, 72 h; method in brief: as §1
[6] = Antiproliferative activity against human Hep3B after 72 hrs by CellTiter Glo assay; format: functional, Hep 3B2; method in brief: as §1
[7] = system: HepG2; assay: Antiproliferative activity against human HepG2 after 72 hrs by CellTiter Glo assay; format: functional, cell-based; conditions: HepG2, 72 h; method in brief: as §1
[8] = system: Huh-7; assay: Antiproliferative activity against human HuH7 after 72 hrs by CellTiter Glo assay; format: functional, cell-based; conditions: Huh-7, 72 h; method in brief: as §1
[9] = Antiproliferative activity against human JHH2 after 72 hrs by CellTiter Glo assay; format: functional; method in brief: as §1
[10] = Antiproliferative activity against human JHH4 after 72 hrs by CellTiter Glo assay; format: functional; method in brief: as §1
[11] = Antiproliferative activity against human PLC/PRF/5 after 72 hrs by CellTiter Glo assay; format: functional; conditions: PLC-PRF-5, 72 h; method in brief: as §1
[12] = Antiproliferative activity against human SNU182 after 72 hrs by CellTiter Glo assay; format: functional, cell-based; conditions: SNU-182, 72 h; method in brief: as §1
[13] = system: SNU-387; assay: Antiproliferative activity against human SNU387 after 72 hrs by CellTiter Glo assay; format: functional, cell-based; conditions: SNU-387, 72 h; method in brief: as §1
[14] = system: SNU-398; assay: Antiproliferative activity against human SNU398 after 72 hrs by CellTiter Glo assay; format: functional, cell-based; conditions: SNU-398, 72 h; method in brief: as §1
[15] = system: SNU-423; assay: Antiproliferative activity against human SNU423 after 72 hrs by CellTiter Glo assay; format: functional, cell-based; conditions: SNU-423, 72 h; method in brief: as §1
[16] = system: SNU-449; assay: Antiproliferative activity against human SNU449 after 72 hrs by CellTiter Glo assay; format: functional, cell-based; conditions: SNU-449, 72 h; method in brief: as §1
[17] = system: SNU-475; assay: Antiproliferative activity against human SNU475 after 72 hrs by CellTiter Glo assay; format: functional, cell-based; conditions: SNU-475, 72 h; method in brief: as §1
[18] = system: SNU-398; assay: Cell cycle arrest in human SNU398 cells assessed as accumulation at G1 phase after 24 hrs by FACS analysis (reference value: 55.8%); format: functional
[19] = system: SNU-398; assay: Cell cycle arrest in human SNU398 cells assessed as accumulation at G2 phase after 24 hrs by FACS analysis (reference value: 38.2%); format: functional
[20] = system: SNU-398; assay: Cell cycle arrest in human SNU398 cells assessed as accumulation at sub-G1 phase after 24 hrs by FACS analysis (reference value: 1.2%); format: functional
[21] = Cell cycle arrest in human PLC/PRF/5 cells assessed as accumulation at G1 phase after 24 hrs by FACS analysis (reference value: 66.8%); format: functional, cell-based
[22] = Cell cycle arrest in human PLC/PRF/5 cells assessed as accumulation at G2 phase after 24 hrs by FACS analysis (reference value: 26.1%); format: functional, cell-based
[23] = Cell cycle arrest in human PLC/PRF/5 cells assessed as accumulation at sub-G1 phase after 24 hrs by FACS analysis (reference value: 1.4%); format: functional, cell-based
[24] = species on record: Bos taurus; assay: Binding affinity to calf brain tubulin assessed as increase in fluorescence at 10 uM by fluorometry relative to control
Method in brief: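 Fluorescence emission spectra of 10 μM ligand with and without 10 μM tubulin in 10 mM sodium phosphate, 0.1 mM GTP, pH 7.0, 25 °C. Emission intensity (425 nm maximum) and anisotropy were compared between bound and unbound ligand.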

[25] = species on record: Bos taurus; assay: Binding affinity to calf brain tubulin alpha/beta heterodimer assessed as increase in proton signal at […] by STD NMR analysis
Method in brief: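 STD NMR with freshly prepared tubulin α/β heterodimer. Ligand:protein molar ratio 30:1 ([…], […]). Read-out: enhancement of ligand proton signals in STD spectra versus an off-resonance reference spectrum acquired without protein irradiation.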

[26] = Antiproliferative activity against human JHH7 after 72 hrs by CellTiter Glo assay; format: functional; method in brief: as §1
[27] = system: SNU-398; assay: Cell cycle arrest in human SNU398 cells assessed as accumulation at G1 phase at 2 uM after 24 hrs by FACS analysis (reference value: 55.8%); format: functional
[28] = system: SNU-398; assay: Cell cycle arrest in human SNU398 cells assessed as accumulation at G2 phase at 2 uM after 24 hrs by FACS analysis (reference value: 38.2%); format: functional
[29] = system: SNU-398; assay: Cell cycle arrest in human SNU398 cells assessed as accumulation at sub-G1 phase at 2 uM after 24 hrs by FACS analysis (reference value: 1.2%); format: functional
[30] = Cell cycle arrest in human PLC/PRF/5 cells assessed as accumulation at G1 phase at 2 uM after 24 hrs by FACS analysis (reference value: 66.8%); format: functional, cell-based
[31] = Cell cycle arrest in human PLC/PRF/5 cells assessed as accumulation at G2 phase at 2 uM after 24 hrs by FACS analysis (reference value: 26.1%); format: functional, cell-based
[32] = Cell cycle arrest in human PLC/PRF/5 cells assessed as accumulation at sub-G1 phase at 2 uM after 24 hrs by FACS analysis (reference value: 1.4%); format: functional, cell-based
[33] = system: SNU-398; assay: Cell cycle arrest in human SNU398 cells assessed as accumulation at G1 phase at 100 nM after 24 hrs by FACS analysis (reference value: 55.8%); format: functional
[34] = system: SNU-398; assay: Cell cycle arrest in human SNU398 cells assessed as accumulation at G2 phase at 100 nM after 24 hrs by FACS analysis (reference value: 38.2%); format: functional
[35] = system: SNU-398; assay: Cell cycle arrest in human SNU398 cells assessed as accumulation at sub-G1 phase at 100 nM after 24 hrs by FACS analysis (reference value: 1.2%); format: functional
[36] = Cell cycle arrest in human PLC/PRF/5 cells assessed as accumulation at G1 phase at 100 nM after 24 hrs by FACS analysis (reference value: 66.8%); format: functional, cell-based
[37] = Cell cycle arrest in human PLC/PRF/5 cells assessed as accumulation at G2 phase at 100 nM after 24 hrs by FACS analysis (reference value: 26.1%); format: functional, cell-based
[38] = Cell cycle arrest in human PLC/PRF/5 cells assessed as accumulation at sub-G1 phase at 100 nM after 24 hrs by FACS analysis (reference value: 1.4%); format: functional, cell-based

Structure (SMILES) | IC50 [1] | IC50 [2] | IC50 [3] | IC50 [4] | IC50 [5] | IC50 [6] | IC50 [7] | IC50 [8] | IC50 [9] | IC50 [10] | IC50 [11] | IC50 [12] | IC50 [13] | IC50 [14] | IC50 [15] | IC50 [16] | IC50 [17] | Activity [18] | Activity [19] | IC50 [26] | further results
CC(=O)O[C@@]12CO[C@@H]1C[C@H](O)[C@@]1(C)C(=O)[C@H](O)C3=C(C)[C@@H](OC(=O)[C@H](O)[C@@H](NC(=O)OC(C)(C)C)c4ccccc4)C[C@@](O)([C@@H](OC(=O)c4ccccc4)[C@H]21)C3(C)C.O.O.O [DOCETAXEL] | 16.6 nM | 12 nM | 2 nM | 22.4 nM | 1.9 nM | 38.2 nM | > 100 nM | 12.1 nM | > 100 nM | 14.1 nM | 16.7 nM | 39.2 nM | 4.3 nM | 17.6 nM | 10.8 nM | > 100 nM | 20.5 nM | 12.7% | 72.2% |  | Activity [20]: 9.3%; Activity [21]: 11.2%; Activity [22]: 64.4%; Activity [23]: 16.8%
COc1ccc2c(c1OC)C(=O)O[C@@H]2[C@H]1c2c(cc3c(c2OC)OCO3)CCN1C [NOSCAPINE] | > 2000 nM | > 2000 nM | > 1000 nM | > 1000 nM | > 1000 nM | > 1000 nM | > 1000 nM | > 1000 nM | > 1000 nM | > 1000 nM | > 1000 nM | > 1000 nM | > 1000 nM | > 1000 nM | > 1000 nM | > 1000 nM | > 1000 nM |  |  | > 1000 nM | Activity [24]: inactive; inhibition [25]: Active; Activity [27]: 66%; Activity [28]: 30.3%; Activity [29]: 1%; Activity [30]: 65.5%; Activity [31]: 27.1%; Activity [32]: 1.5%
C/C(=C\c1csc(C)n1)[C@@H]1C[C@@H]2O[C@]2(C)CCC[C@H](C)[C@H](O)[C@@H](C)C(=O)C(C)(C)[C@@H](O)CC(=O)O1 [PATUPILONE] | 5 nM | 3.8 nM | 2.3 nM | 6.7 nM | 0.9 nM | > 100 nM | 44.7 nM | 4.5 nM | 61.3 nM | 1.8 nM | 12.7 nM | 22.3 nM | 20 nM | 2.9 nM | 10.3 nM | 19.9 nM | 11.6 nM |  |  | 14.8 nM | Activity [33]: 13.7%; Activity [34]: 70.1%; Activity [35]: 11.8%; Activity [36]: 5.4%; Activity [37]: 56.3%; Activity [38]: 5.1%
CC[C@]1(O)C[C@H]2CN(CCc3c([nH]c4ccccc34)[C@@](C(=O)OC)(c3cc4c(cc3OC)N(C=O)[C@H]3[C@@](O)(C(=O)OC)[C@H](OC(C)=O)[C@]5(CC)C=CCN6CC[C@]43[C@@H]65)C2)C1 [VINCRISTINE] | 46.7 nM | 12.7 nM | 6.5 nM | 21.2 nM | 4.2 nM | > 100 nM | > 100 nM | 20 nM | > 100 nM | 7.2 nM | 22.1 nM | 35.9 nM | 40.9 nM | < 0.13 nM | 18.4 nM | > 100 nM | 29.3 nM | 17.1% | 64.5% | 28.2 nM | Activity [21]: 12.2%; Activity [22]: 68.4%; Activity [23]: 11.8%
